Measured values taken from ChEMBL document CHEMBL3085673, “The design of a novel series of muscarinic receptor antagonists leading to AZD8683, a potential inhaled treatment for COPD” (Bioorg Med Chem Lett, 2013).

Legend:
[1] = target: Muscarinic acetylcholine receptor M3 (Cavia porcellus, UniProt Q8VH26); assay: Antagonist activity at M3 receptor in Dunkin-Hartley guinea pig trachea assessed as inhibition of methacholine-induced airway smooth muscle contraction after 1 to 4 hrs; details: read-out: pA2 (converted)
Chain of Muscarinic acetylcholine receptor M3 (Cavia porcellus, UniProt Q8VH26) (Q8VH26 whole entry): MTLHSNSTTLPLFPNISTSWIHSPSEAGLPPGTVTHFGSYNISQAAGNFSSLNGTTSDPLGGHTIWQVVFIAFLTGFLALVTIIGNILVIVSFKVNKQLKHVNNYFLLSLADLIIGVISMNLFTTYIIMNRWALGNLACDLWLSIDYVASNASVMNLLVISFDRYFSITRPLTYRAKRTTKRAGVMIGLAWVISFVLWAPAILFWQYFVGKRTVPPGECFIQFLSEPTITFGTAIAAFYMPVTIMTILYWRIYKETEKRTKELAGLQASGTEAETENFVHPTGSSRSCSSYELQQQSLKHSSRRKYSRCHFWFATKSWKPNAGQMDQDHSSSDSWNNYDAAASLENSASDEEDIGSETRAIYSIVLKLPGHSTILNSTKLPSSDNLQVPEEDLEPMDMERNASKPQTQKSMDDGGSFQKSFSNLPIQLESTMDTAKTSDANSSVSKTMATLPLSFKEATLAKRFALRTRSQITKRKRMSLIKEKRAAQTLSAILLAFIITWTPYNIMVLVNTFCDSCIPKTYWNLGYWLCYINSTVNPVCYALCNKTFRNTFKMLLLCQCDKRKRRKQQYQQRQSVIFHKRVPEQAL
Procedure, shortened: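 Isolated guinea pig tracheal rings equilibrated 1 h, re-tensioned to 1 g, primed with methacholine, then a cumulative methacholine curve (3 × 10^-9 to 3 × 10^-5 M). Vehicle or compound equilibrated 1 or 4 h before a second curve (3 × 10^-9 to 1 × 10^-3 M final). Isometric force as % of curve-1 maximum. pA2 calculated from vehicle and test A50 values; n = 2.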

[2] = target: Muscarinic acetylcholine receptor M3 (Homo sapiens, UniProt P20309); assay: Displacement of [3H]NMS from recombinant human M3 receptor expressed in CHO-K1 cells after 16 hrs by SPA method; format: cell-based
Chain of Muscarinic acetylcholine receptor M3 (Homo sapiens, UniProt P20309) (P20309 whole entry): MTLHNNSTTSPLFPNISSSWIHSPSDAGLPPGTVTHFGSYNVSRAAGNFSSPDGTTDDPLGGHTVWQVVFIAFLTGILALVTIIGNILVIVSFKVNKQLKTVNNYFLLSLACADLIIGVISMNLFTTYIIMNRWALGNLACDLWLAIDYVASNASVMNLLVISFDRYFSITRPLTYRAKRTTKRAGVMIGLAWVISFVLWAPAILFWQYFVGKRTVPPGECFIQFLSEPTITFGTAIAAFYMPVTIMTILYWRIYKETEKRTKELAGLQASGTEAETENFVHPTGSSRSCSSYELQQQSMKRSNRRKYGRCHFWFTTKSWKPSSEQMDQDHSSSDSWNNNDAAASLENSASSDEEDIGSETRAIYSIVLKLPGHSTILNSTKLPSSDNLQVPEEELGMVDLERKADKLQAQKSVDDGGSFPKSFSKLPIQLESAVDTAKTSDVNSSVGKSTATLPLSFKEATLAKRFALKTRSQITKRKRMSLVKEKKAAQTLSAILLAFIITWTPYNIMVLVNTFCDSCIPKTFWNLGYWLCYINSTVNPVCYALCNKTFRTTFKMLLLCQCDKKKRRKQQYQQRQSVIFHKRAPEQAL
Procedure, shortened: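 Nonspecific binding defined with atropine 1 µM; eight total-binding replicates per plate. Incubated at room temperature at least 16 h to equilibrium before counting; n ≥ 2.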

[3] = Intrinsic clearance in human liver microsomes; format: ADME; details: read-out: CLH
[4] = Plasma protein binding in human; format: ADME, cell-free; details: for fraction unbound: read-out: PPB (converted)
[5] = Half life in guinea pig lung administered via intratracheal instillation at 1 ug/kg by HPLC-MS analysis; format: ADME, tissue-based, Cavia porcellus; details: inhaled or intranasal, 0.001 mg/kg
Procedure, shortened: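 Halothane-anaesthetised guinea pigs given 1 μg/kg by intratracheal instillation. Lungs collected at 0.25-24 h after barbiturate overdose, homogenised in phosphate buffer and added to ice-cold methanol. Supernatant analysed by mass spectrometry/HPLC.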

Cavia porcellus = assay: Toxicity in guinea pig assessed as reduction of pilocarpine-induced salivation administered via intranasal administered for 4 hrs followed by pilocarpine challenge measured every 5 mins for 15 mins; format: organism-based
Procedure, shortened: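 Compound or vehicle given intranasally under halothane. At 4 h, animals were anaesthetised with urethane and the mouth dried with gauze for 5 min. Baseline saliva taken on a pre-weighed pad over 5 min. Pilocarpine 0.6 mg/kg given subcutaneously, then pads replaced every 5 min for 15 min and saliva quantified by pad weight gain.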

SMILES	Kb [1] [pM]	IC50 [2] [pM]	microsomal CLint [3] [µL/min/mg]	fraction unbound [4]	half-life [5] [h]	EC50 (Cavia porcellus) [µg/kg]	PPB [4]
Cc1ccc(CC[N+]23CCC(CC2)[C@@H](OC(=O)C2(C4=CC=CC4)CCCCCC2)C3)s1	316	63.1	130	0.01			
O=C(C[N+]12CCC(CC1)[C@@H](OC(=O)C1(C3=CC=CC3)CCCCCC1)C2)Nc1ccc(C(F)(F)F)nc1		251	5				
Cn1ccc(CCC[N+]23CCC(CC2)[C@@H](OC(=O)C2(C4=CC=CC4)CCCCCC2)C3)n1		501	63	0.06			
O=C(O[C@H]1C[N+]2(CCOc3ccccc3)CCC1CC2)C1(C2=CC=CC2)CCCCCC1	398	158	106	0.04			
O=C(O[C@H]1C[N+]2(CCc3ccccc3)CCC1CC2)C1(C2=CC=CC2)CCCCCC1	316	79.4	105	0.007			
O=C(C[N+]12CCC(CC1)[C@@H](OC(=O)C1(C3=CC=CC3)CCCCCC1)C2)Nc1ccccc1		251	27	0.006			
O=C(O[C@H]1C[N+]2(Cc3ccccc3)CCC1CC2)C1(C2=CC=CC2)CCCCCC1		39800	68				
Cc1ccnc(NC(=O)C[N+]23CCC(CC2)[C@@H](OC(=O)C2(C4=CC=CC4)CCCCCC2)C3)c1		794	30	0.018			
O=C(C[N+]12CCC(CC1)[C@@H](OC(=O)C1(C3=CC=CC3)CCCCCC1)C2)Nc1ccncn1		158		0.11			
O=C(O[C@H]1C[N+]2(Cc3ccc(F)c(F)c3)CCC1CC2)C1(C2=CC=CC2)CCCCCC1		39800	55				
O=C(O[C@H]1C[N+]2(Cc3nc4ccccc4o3)CCC1CC2)C1(C2=CC=CC2)CCCCCC1	158	100	78	0.023	13	> 10	
Cc1ccc(CCC[N+]23CCC(CC2)[C@@H](OC(=O)C2(C4=CC=CC4)CCCCCC2)C3)c(C)n1		1000	50	0.04			
O=C(C[N+]12CCC(CC1)[C@@H](OC(=O)C1(C3=CC=CC3)CCCCCC1)C2)Nc1ncccc1F		251	49	0.06			
NC(=O)C[N+]12CCC(CC1)[C@@H](OC(=O)C1(C3=CC=CC3)CCCCCC1)C2	79.4	200	19	0.18	11.4		
Cc1cnc(NC(=O)C[N+]23CCC(CC2)[C@@H](OC(=O)C2(C4=CC=CC4)CCCCCC2)C3)cn1		794	27	0.04			
O=C(C[N+]12CCC(CC1)[C@@H](OC(=O)C1(C3=CC=CC3)CCCCCC1)C2)Nc1ccc(F)cn1		631		0.024			
O=C(C[N+]12CCC(CC1)[C@@H](OC(=O)C1(C3=CC=CC3)CCCCCC1)C2)Nc1cccc(F)c1	3160	126	17	0.003			
Cc1ccc(CCC[N+]23CCC(CC2)[C@@H](OC(=O)C2(C4=CC=CC4)CCCCCC2)C3)cn1		158	77	0.05	19.2		
O=C(O[C@H]1C[N+]2(CCCOc3ccccc3)CCC1CC2)C(O)(c1cccs1)c1cccs1.[Br-] [ACLIDINIUM BROMIDE]			> 145				ND(Unstable)
O=C(C[N+]12CCC(CC1)[C@@H](OC(=O)C1(C3=CC=CC3)CCCCCC1)C2)Nc1ncns1		398	25				
O=C(C[N+]12CCC(CC1)[C@@H](OC(=O)C1(C3=CC=CC3)CCCCCC1)C2)Nc1ccc(C(F)(F)F)nn1		2510					
Cc1ccc(NC(=O)C[N+]23CCC(CC2)[C@@H](OC(=O)C2(C4=CC=CC4)CCCCCC2)C3)nc1		501	51	0.019			
O=C(C[N+]12CCC(CC1)[C@@H](OC(=O)C1(C3=CC=CC3)CCCCCC1)C2)Nc1cncnc1		631	32				
O=C(C[N+]12CCC(CC1)[C@@H](OC(=O)C1(C3=CC=CC3)CCCCCC1)C2)Nc1ccncc1		2510	39	0.05			
COc1cccc(C[N+]23CCC(CC2)[C@@H](OC(=O)C2(C4=CC=CC4)CCCCCC2)C3)c1		3160					
CC(C)(C)c1cc(NC(=O)C[N+]23CCC(CC2)[C@@H](OC(=O)C2(C4=CC=CC4)CCCCCC2)C3)no1		10000					

SMILES	Kb [1] [pM]	IC50 [2] [pM]	microsomal CLint [3] [µL/min/mg]	fraction unbound [4]	half-life [5] [h]	EC50 (Cavia porcellus) [µg/kg]	PPB [4]
N#Cc1ccc(CC[N+]23CCC(CC2)[C@@H](OC(=O)C2(C4=CC=CC4)CCCCCC2)C3)cc1		3160	49				
O=C(O[C@H]1C[N+]2(CCCc3nc4ccccc4o3)CCC1CC2)C1(C2=CC=CC2)CCCCCC1				0.04	9.3		
Cc1cncc(NC(=O)C[N+]23CCC(CC2)[C@@H](OC(=O)C2(C4=CC=CC4)CCCCCC2)C3)n1		631	27				
O=C(C[N+]12CCC(CC1)[C@@H](OC(=O)C1(C3=CC=CC3)CCCCCC1)C2)NCCCNC(=O)c1ccccn1		6310	101	0.026			
O=C(O[C@H]1C[N+]2(CCCc3ccncc3)CCC1CC2)C1(c2cccs2)CCCCCC1	100	50.1	55	0.06			
Cc1ccc(NC(=O)C[N+]23CCC(CC2)[C@@H](OC(=O)C2(C4=CC=CC4)CCCCCC2)C3)nn1		794	16	0.1			
O=C(C[N+]12CCC(CC1)[C@@H](OC(=O)C1(C3=CC=CC3)CCCCCC1)C2)NCCNC(=O)c1cnccn1		3160	74				
Cc1cc(NC(=O)C[N+]23CCC(CC2)[C@@H](OC(=O)C2(C4=CC=CC4)CCCCCC2)C3)ncn1		1000	26	0.2			
O=C(C[N+]12CCC(CC1)[C@@H](OC(=O)C1(C3=CC=CC3)CCCCCC1)C2)N1CCOCC1		100000	15				
O=C(C[N+]12CCC(CC1)[C@@H](OC(=O)C1(C3=CC=CC3)CCCCCC1)C2)Nc1nncs1		7940	39	0.06			
O=C(C[N+]12CCC(CC1)[C@@H](OC(=O)C1(C3=CC=CC3)CCCCCC1)C2)Nc1cccc(C(F)(F)F)n1		2510		0.004			
Cc1nccc(NC(=O)C[N+]23CCC(CC2)[C@@H](OC(=O)C2(C4=CC=CC4)CCCCCC2)C3)n1		398					
O=C(C[N+]12CCC(CC1)[C@@H](OC(=O)C1(C3=CC=CC3)CCCCCC1)C2)Nc1cccnc1		200	40	0.04			
O=C(O[C@H]1C[N+]2(CCOCc3ccccc3)CCC1CC2)C1(C2=CC=CC2)CCCCCC1	3980	126	120	0.03			
O=C(C[N+]12CCC(CC1)[C@@H](OC(=O)C1(C3=CC=CC3)CCCCCC1)C2)Nc1cc[nH]n1		100	37	0.05			
O=C(C[N+]12CCC(CC1)[C@@H](OC(=O)C1(C3=CC=CC3)CCCCCC1)C2)Nc1cccnn1	79.4	158	70	0.1	42.4	> 10	
O=C(C[N+]12CCC(CC1)[C@@H](OC(=O)C1(C3=CC=CC3)CCCCCC1)C2)Nc1cncc(Cl)n1	501	100	51	0.015			
O=C(O[C@H]1C[N+]2(Cc3cc(-c4ccccc4)on3)CCC1CC2)C1(C2=CC=CC2)CCCCCC1	3160	79.4	79	0.005	12.1		
C[N+]12CCC(CC1)[C@@H](OC(=O)C1(C3=CC=CC3)CCCCCC1)C2		2510	34	0.27			
O=C(O[C@H]1C[N+]2(Cc3ccn(-c4ccccc4)n3)CCC1CC2)C1(C2=CC=CC2)CCCCCC1		398	103				
O=C(O[C@H]1C[N+]2(Cc3csc(-c4ccccc4)n3)CCC1CC2)C1(C2=CC=CC2)CCCCCC1		25100	133				
Cc1ccc(NC(=O)C[N+]23CCC(CC2)[C@@H](OC(=O)C2(C4=CC=CC4)CCCCCC2)C3)cn1		794					
C[N+]1(C)CCC(OC(=O)C2(c3ccccc3)CCCCCC2)CC1		251	20	0.27			
O=C(C[N+]12CCC(CC1)[C@@H](OC(=O)C1(C3=CC=CC3)CCCCCC1)C2)Nc1ncco1		12600	66	0.15			
O=C(C[N+]12CCC(CC1)[C@H](OC(=O)C1(C3=CC=CC3)CCCCCC1)C2)Nc1ccccn1		31600					
O=C(O[C@H]1C[N+]2(CCc3cccc(Cl)c3)CCC1CC2)C1(C2=CC=CC2)CCCCCC1	251	< 39.8	72	0.005			
